Calls of active or inactive are those of the source. The calls are words filed in the database; no cut-off is given here.
How the values were obtained:
[1] = target: Transcription factor p65 (Mus musculus) (UniProt Q04207); experiment: Inhibition of LPS-stimulated DNA binding activity of NF-kappaB p65 in mouse RAW264.7 cells assessed as at 20 and 40 uM pre-treated for 6 hrs prior to LPS-challenge measured after 30 mins by ELISA method; format: cell-based
Procedure, shortened: (§1)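 Cells pretreated 6 h with compound, then stimulated 30 min with LPS (500 ng/mL). Nuclear fractions probed by Western blot for p50 and p65. NF-κB DNA binding in nuclear extracts measured by TransAM ELISA kit. Mean ± SD of three experiments.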

[2] = tested on: RAW264.7; experiment: Antiinflammatory activity in LPS-stimulated mouse RAW264.7 cells assessed as reduction in nitrite production at 5 to 40 uM pre-treated for 6 hrs prior to LPS-challenge measured after 24 hrs by Griess reaction; format: functional, cell-based
Procedure, shortened: (§2)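 RAW264.7 macrophages pretreated 6 h with compound, then stimulated 24 h with LPS (500 ng/mL). Nitrite in conditioned medium measured. PGE2 measured by commercial kit. iNOS and COX-2 read by Western blot in RIPA lysates (25 mM Tris-HCl pH 7.6, 150 mM NaCl, 1% NP-40, 1% deoxycholate, 0.1% SDS). Mean ± SD of three experiments.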

[3] = tested on: RAW264.7; experiment: Antiinflammatory activity in LPS-stimulated mouse RAW264.7 cells assessed as reduction in PGE2 production at 5 to 40 uM pre-treated for 6 hrs prior to LPS-challenge measured after 24 hrs; format: functional, cell-based; procedure, shortened: as §2
[4] = tested on: RAW264.7; experiment: Reduction in iNOS expression in LPS-stimulated mouse RAW264.7 cells at 5 to 40 uM pre-treated for 6 hrs prior to LPS-challenge measured after 24 hrs by western blot analysis; format: functional, cell-based; procedure, shortened: as §2
[5] = tested on: RAW264.7; experiment: Reduction in COX2 expression in LPS-stimulated mouse RAW264.7 cells at 5 to 40 uM pre-treated for 6 hrs prior to LPS-challenge measured after 24 hrs by western blot analysis; format: functional, cell-based; procedure, shortened: as §2
[6] = tested on: RAW264.7; experiment: Reduction in TNF-alpha production in LPS-stimulated mouse RAW264.7 cells at 20 and 40 uM pre-treated for 6 hrs prior to LPS-challenge measured after 24 hrs; format: functional, cell-based
Procedure, shortened: (§3)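 RAW264.7 macrophages pretreated 6 h with compound, then given LPS (500 ng/mL) for 24 h. TNF-α, IL-1β and IL-6 protein measured by commercial kit (R&D Systems). mRNA levels measured by real-time PCR. Mean ± SD of three experiments; one-way ANOVA with Newman−Keuls test.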

[7] = tested on: RAW264.7; experiment: Reduction in IL-1beta production in LPS-stimulated mouse RAW264.7 cells at 20 and 40 uM pre-treated for 6 hrs prior to LPS-challenge measured after 24 hrs; format: functional, cell-based; procedure, shortened: as §3
[8] = tested on: RAW264.7; experiment: Reduction in IL6 production in LPS-stimulated mouse RAW264.7 cells at 20 and 40 uM pre-treated for 6 hrs prior to LPS-challenge measured after 24 hrs; format: functional, cell-based; procedure, shortened: as §3
[9] = tested on: RAW264.7; experiment: Reduction in TNF-alpha mRNA expression in LPS-stimulated mouse RAW264.7 cells at 20 and 40 uM pre-treated for 6 hrs prior to LPS-challenge measured after 24 hrs by real-time PCR analysis; format: functional, cell-based; procedure, shortened: as §3
[10] = tested on: RAW264.7; experiment: Reduction in IL-1beta mRNA expression in LPS-stimulated mouse RAW264.7 cells at 20 and 40 uM pre-treated for 6 hrs prior to LPS-challenge measured after 24 hrs by real-time PCR analysis; format: functional, cell-based; procedure, shortened: as §3
[11] = tested on: RAW264.7; experiment: Reduction in IL6 mRNA expression in LPS-stimulated mouse RAW264.7 cells at 20 and 40 uM pre-treated for 6 hrs prior to LPS-challenge measured after 24 hrs by real-time PCR analysis; format: functional, cell-based; procedure, shortened: as §3
[12] = tested on: RAW264.7; experiment: Inhibition of LPS-stimulated NF-kappaB p50 nuclear translocation in mouse RAW264.7 cells at 20 and 40 uM pre-treated for 6 hrs prior to LPS-challenge measured after 30 mins by western blot analysis; format: cell-based; procedure, shortened: as §1
[13] = target: Transcription factor p65 (Mus musculus) (UniProt Q04207); experiment: Inhibition of LPS-stimulated NF-kappaB p65 nuclear translocation in mouse RAW264.7 cells at 20 and 40 uM pre-treated for 6 hrs prior to LPS-challenge measured after 30 mins by western blot analysis; format: cell-based; procedure, shortened: as §1
[14] = target: T1, Nuclear factor erythroid 2-related factor 2 (Mus musculus) (UniProt Q60795); experiment: Activation of Nrf2 in LPS-stimulated mouse RAW264.7 cells assessed as induction of HO-1 mRNA expression at 5 to 40 uM pre-treated for 6 hrs prior to LPS-challenge measured after 12 hrs; format: cell-based
T1 sequence (whole entry): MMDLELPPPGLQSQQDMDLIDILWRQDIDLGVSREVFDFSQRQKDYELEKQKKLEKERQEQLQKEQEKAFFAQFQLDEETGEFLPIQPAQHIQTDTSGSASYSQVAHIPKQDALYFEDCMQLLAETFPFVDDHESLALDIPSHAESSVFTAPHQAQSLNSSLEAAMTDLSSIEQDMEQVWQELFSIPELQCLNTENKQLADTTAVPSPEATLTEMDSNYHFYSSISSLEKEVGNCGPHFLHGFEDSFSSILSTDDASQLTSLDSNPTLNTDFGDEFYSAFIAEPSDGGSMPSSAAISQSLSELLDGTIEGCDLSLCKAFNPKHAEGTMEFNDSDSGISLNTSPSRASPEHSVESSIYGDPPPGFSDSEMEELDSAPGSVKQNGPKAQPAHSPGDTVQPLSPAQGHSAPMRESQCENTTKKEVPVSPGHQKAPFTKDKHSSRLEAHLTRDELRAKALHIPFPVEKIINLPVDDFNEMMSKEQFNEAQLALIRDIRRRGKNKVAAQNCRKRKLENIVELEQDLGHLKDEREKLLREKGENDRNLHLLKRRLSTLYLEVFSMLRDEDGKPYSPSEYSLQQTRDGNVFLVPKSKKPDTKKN
Procedure, shortened: (§4)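 RAW264.7 macrophages incubated 12 h with compound (5−40 μM). HO-1 mRNA measured, and HO-1 protein by Western blot. Mean ± SD of three experiments; representative blots from three independent experiments.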

[15] = target: T1, Nuclear factor erythroid 2-related factor 2 (Mus musculus); experiment: Increase in nuclear Nrf2 translocation in LPS-stimulated mouse RAW264.7 cells assessed as nuclear Nrf2 level at 20 and 40 uM measured up to 120 mins by Western blot analysis; format: cell-based
Procedure, shortened: (§5)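 Cells exposed to compound at 40 μM for 0–120 min in 20 min steps. Nuclei separated from cytosol with PER-Mammalian Protein Extraction buffer plus protease inhibitor cocktail and 1 mM PMSF. Nuclear and cytoplasmic Nrf2 read by Western blot. Representative blots from three independent experiments.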

[16] = target: T1, Nuclear factor erythroid 2-related factor 2 (Mus musculus); experiment: Increase in nuclear Nrf2 translocation in LPS-stimulated mouse RAW264.7 cells assessed as cytosolic Nrf2 level at 20 and 40 uM measured up to 120 mins by Western blot analysis; format: cell-based; procedure, shortened: as §5
[17] = tested on: RAW264.7; experiment: Antiinflammatory activity in LPS-stimulated mouse RAW264.7 cells assessed as reduction in TNF-alpha production at 20 and 40 uM pre-treated for 6 hrs prior to LPS-challenge measured after 24 hrs iin presence of HO-1 competitive inhibitor SnPP; format: functional, cell-based
Procedure, shortened: (§6)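 RAW264.7 cells pretreated 6 h with compound (40 μM), with or without SnPP (50 μM), then stimulated 24 h with LPS (500 ng/mL). Nitrite in conditioned medium measured. PGE2, TNF-α, IL-1β and IL-6 measured by commercial kit (R&D Systems). iNOS and COX-2 read by Western blot. Mean ± SD of three experiments; one-way ANOVA with Newman−Keuls test.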

[18] = tested on: RAW264.7; experiment: Antiinflammatory activity in LPS-stimulated mouse RAW264.7 cells assessed as reduction in IL-1beta production at 20 and 40 uM pre-treated for 6 hrs prior to LPS-challenge measured after 24 hrs in presence of competitive inhibitor of HO-1 SnPP; format: functional, cell-based; procedure, shortened: as §6
[19] = tested on: RAW264.7; experiment: Antiinflammatory activity in LPS-stimulated mouse RAW264.7 cells assessed as reduction in IL6 production at 20 and 40 uM pre-treated for 6 hrs prior to LPS-challenge measured after 24 hrs in presence of HO-1 competitive inhibitor SnPP; format: functional, cell-based; procedure, shortened: as §6
[20] = tested on: RAW264.7; experiment: Reduction in iNOS expression in LPS-stimulated mouse RAW264.7 cells at 5 to 40 uM pre-treated for 6 hrs prior to LPS-challenge measured after 24 hrs by western blot analysis in presence of HO-1 competitive inhibitor SnPP by western blot analysis; format: functional, cell-based; procedure, shortened: as §6
[21] = tested on: RAW264.7; experiment: Reduction in COX2 expression in LPS-stimulated mouse RAW264.7 cells at 5 to 40 uM pre-treated for 6 hrs prior to LPS-challenge measured after 24 hrs by western blot analysis in presence of HO-1 competitive inhibitor SnPP by western blot analysis; format: functional, cell-based; procedure, shortened: as §6
[22] = target: T1, Nuclear factor erythroid 2-related factor 2 (Mus musculus); experiment: Activation of Nrf2 in LPS-stimulated mouse RAW264.7 cells assessed as induction of HO-1 protein expression at 5 to 40 uM pre-treated for 6 hrs prior to LPS-challenge measured after 12 hrs by western blot analysis; format: cell-based; procedure, shortened: as §4
[23] = tested on: RAW264.7; experiment: Antiinflammatory activity in LPS-stimulated mouse RAW264.7 cells assessed as reduction in PGE2 production at 5 to 40 uM pre-treated for 6 hrs prior to LPS-challenge measured after 24 hrs in presence of HO-1 competitive inhibitor SnPP
[24] = tested on: RAW264.7; experiment: Antiinflammatory activity in LPS-stimulated mouse RAW264.7 cells assessed as reduction in nitrite production at 5 to 40 uM pre-treated for 6 hrs prior to LPS-challenge measured after 24 hrs in presence of HO-1 competitive inhibitor SnPP by Griess reaction

Chain of Transcription factor p65 (Mus musculus) (Q04207 whole entry): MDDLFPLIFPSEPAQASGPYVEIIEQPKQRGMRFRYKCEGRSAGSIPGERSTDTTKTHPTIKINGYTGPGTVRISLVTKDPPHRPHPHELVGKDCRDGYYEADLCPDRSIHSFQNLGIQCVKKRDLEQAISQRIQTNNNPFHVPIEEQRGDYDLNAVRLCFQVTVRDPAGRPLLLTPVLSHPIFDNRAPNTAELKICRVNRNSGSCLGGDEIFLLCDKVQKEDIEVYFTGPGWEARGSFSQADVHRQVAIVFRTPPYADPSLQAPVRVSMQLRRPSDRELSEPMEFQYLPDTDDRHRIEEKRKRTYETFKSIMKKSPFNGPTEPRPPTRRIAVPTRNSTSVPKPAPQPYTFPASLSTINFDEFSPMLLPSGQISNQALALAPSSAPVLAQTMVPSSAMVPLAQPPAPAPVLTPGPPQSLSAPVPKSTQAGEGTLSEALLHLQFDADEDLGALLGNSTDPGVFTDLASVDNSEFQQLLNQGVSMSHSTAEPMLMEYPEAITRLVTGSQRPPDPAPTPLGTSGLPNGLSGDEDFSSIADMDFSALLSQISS

With `Cc1nc(Cc2ccc(N(C)C=O)cc2)c(C)nc1Cc1ccc(N(C)C=O)cc1` the inhibition [1] was “Active”, the Activity [2] was “Dose-dependent effect” and the Activity [3] was “Dose-dependent effect”. The Activity [4] was “Dose-dependent effect”, the Activity [5] was “Dose-dependent effect” and the Activity [6] was “Dose-dependent effect”. The Activity [7] was “Dose-dependent effect”, the Activity [8] was “Dose-dependent effect” and the Activity [9] was “Dose-dependent effect”. For the same compound, the Activity [10] was “Dose-dependent effect”, the Activity [11] was “Dose-dependent effect” and the inhibition [12] was “Active”. For the same compound, the inhibition [13] was “Active”, the Activity [14] was “Active” and the Activity [15] was “Active”. The Activity [16] was “Active”, the Activity [17] was “inactive” and the Activity [18] was “inactive”. For the same compound, the Activity [19] was “inactive”, the Activity [20] was “inactive” and the Activity [21] was “inactive”. The Activity [22] was “Active”, the Activity [23] was “inactive” and the Activity [24] was “inactive”.
